Substrate in series [1]: Cc1cc(=O)oc2cc(O)ccc12
The series can be described thus: Binding affinity to Streptomyces peucetius 4-O-methyltransferase DnrK assessed as catalytic constant. The gist of the method:
(§1)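 N-His6-DnrK (10 μM), expressed in E. coli, was run in 50 mM Tris pH 8.0 at 37 °C with saturating AdoMet (1.6 mM). Acceptor was varied: carminomycin from 15 μM to […] as printed, or 4-methylumbelliferone from 150 μM to 10 mM. Methylated product was quantified by reversed-phase HPLC peak integration. Runs were in triplicate, and parameters came from Michaelis–Menten reciprocal plots.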

Substrate in series [2]: Cc1cc(=O)oc2cc(O)ccc12
The series can be described thus: Binding affinity to Streptomyces peucetius 4-O-methyltransferase DnrK assessed as maximal activity. The method, boiled down:
as §1

What is called kcat is the number of substrate molecules converted per active site and unit of time at saturation. For orientation: Km means the substrate concentration at which the rate is half of its maximum.

B1: Carminomycin 4-O-methyltransferase DnrK (Streptomyces peucetius), Q06528 (protein)
chain: MTAEPTVAARPQQIDALRTLIRLGSLHTPMVVRTAATLRLVDHILAGARTVKALAARTDTRPEALLRLIRHLVAIGLLEEDAPGEFVPTEVGELLADDHPAAQRAWHDLTQAVARADISFTRLPDAIRTGRPTYESIYGKPFYEDLAGRPDLRASFDSLLACDQDVAFDAPAAAYDWTNVRHVLDVGGGKGGFAAAIARRAPHVSATVLEMAGTVDTARSYLKDEGLSDRVDVVEGDFFEPLPRKADAIILSFVLLNWPDHDAVRILTRCAEALEPGGRILIHERDDLHENSFNEQFTELDLRMLVFLGGALRTREKWDGLAASAGLVVEEVRQLPSPTIPYDLSLLVLAPAATGA
For B1, the kcat in series [1] is 0.0006 s⁻¹. For the same protein, the Km in series [2] came out at 1160 µM.

Values taken from ChEMBL document CHEMBL5335826, “Biochemical and Structural Studies of the Carminomycin 4-O-Methyltransferase DnrK” (J Nat Prod, 2024).
